# BB579 growth dn – reduces growth of yeast BB579 in restrictive medium | S. cerevisiae BB579 growth, OD615, 48 h | inhibition, % at 10 µM | hit rate 0.51% among 140,000;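 active means inhibition above a set limit, 3 SD over the mean compound inhibition, cut at about 44% in these data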
#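 System: DeaD yeast strain BB579; buffer or medium: CSMM-D dextrose restrictive medium; technique: OD at 615 nm; schedule: 4 h cell preincubation, 48 h compound exposure, 30 °C humidified; doses: single 10 µM dose; controls: amphotericin B 10 µg/mL, positive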
# RAM network inh – blocks the yeast RAM network; S. cerevisiae dse1pr::URA3 reporter, 5-FOA growth OD615, 2 d; analog-sensitive cbk1-as2 kinase mutant strain; inhibition, % at 50 µM; hit rate 1.8% among 190,000;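 active means inhibition above a set limit, 3 SD over mean compound inhibition, cut at about 8.4% in these data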;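 further: inhibition rescues growth on 5-FOA so higher OD means more RAM inhibition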
# Measles CPE – protection of cells from measles virus. protection (pct of control), % at 4 µM. hit rate 1.5% among 140,000. Measles virus-infected cells, CPE protection, absorbance; in the data active means protection mostly above about 24%, no sharp cut-off; inactive means mostly below about 26%
# Yeast lifespan up – yeast lifespan extension; S. cerevisiae growth with nicotinamide, OD615; deaD strain in restrictive glucose medium; inhibition of the nicotinamide effect, % at 10 µM; hit rate 0.68% among 130,000;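 active means inhibition above a set limit, placed 3 SD over the median of all compounds, cut at about 26% in these data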
#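 Measured by: optical density (absorbance) at 615 nm; System: modified budding yeast, DeaD strain; Medium: restrictive CSMM-D dextrose medium; Timing: 4 h preincubation then 48 h treatment at 30 °C.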
# SDO1 yeast rescue – restores growth of sdo1-depleted yeast. S. cerevisiae sdo1-depleted JHY4D growth rescue, OD600 30 h; hits give high values; pdr5 snq2 efflux-pump mutant strain. z-score at 10 µM. hit rate 0.21% among 140,000. AID 817;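 active means z-score above 3 at both the 24 hr and the 30 hr optical density reads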
# Hits are given with their value; – = inactive; · = not tested or not shown. An excerpt weighted towards active compounds, which were near 3.8% of everything screened.
SMILES,BB579 growth dn,RAM network inh,Measles CPE,Yeast lifespan up,SDO1 yeast rescue
Cc1ccc(-c2nc(N)sc2CC(=O)OCC(=O)N2C(C)CCCC2C)cc1 (centres undefined),–,–,–,–,–
Cc1ccc(Oc2ncccc2COC(=O)Nc2ccccc2C)cc1,·,–,·,·,·
O=C(Nc1scc(-c2ccc(F)cc2)c1C(=O)O)c1ccco1,–,–,–,97,–
CCCC(C)NC(=O)COc1ccc(S(=O)(=O)c2ccc(OCC(=O)NC(C)CCC)cc2)cc1 (centres undefined),–,–,–,–,–
c1ccc2c(c1)oc1c(N3CCOCC3)ncnc12,56,–,–,–,–
Fc1ccc(-c2nnn(Cc3nc4ccccc4s3)n2)cc1,–,–,46,–,–
CCOC(=O)Cc1csc(/C(=N/O)C(N)=O)n1,–,–,33,–,–
COc1ccc(-n2c(SCC(=O)Nc3ncc(Cl)cc3Cl)nc3ccccc32)cc1,·,–,·,·,·
O=[N+]([O-])c1ccc(NC2CCCC2)cc1,–,–,–,–,–
O=C(COc1ccc(S(=O)(=O)N2CCOCC2)cc1)Nc1ccccc1C(F)(F)F,–,–,–,–,–
COc1ccc(C(=O)/C=C/Nc2ccc(C)cn2)cc1OC,52,–,–,·,–
CC1COC(C)(CC(=O)NN2C(=O)c3ccccc3C2=O)O1 (centres undefined),·,–,·,·,·
Cc1cc(=O)[nH]c(Sc2c(-c3ccccc3)c3ccccc3[nH]c2=O)n1,–,8.7,–,–,–
C/C(=N/NC(=O)c1ccccc1)C1=C(O)CC(C)(C)CC1=O,·,–,·,·,·
O=C(Nc1ccc(Cl)c(Cl)c1)c1ccc(Cn2c(=O)[nH]c3ccsc3c2=O)cc1,–,–,23,–,–
CC1CCCCN1S(=O)(=O)c1coc(C(N)=O)c1 (centres undefined),45,–,–,–,–
CN(C(=O)CSc1nnnn1-c1ccccc1)C1CCS(=O)(=O)C1 (centres undefined),·,–,·,·,·
CN(O)/C=c1/ccc2c(n1)C(=O)C=CC=2,97,–,–,–,–
Cn1c(=O)[nH]c(=O)c2c1nc(N1CCCCCC1)n2CCCSc1nnnn1-c1ccccc1,–,–,–,–,–
c1cc2c(cc1-c1csc(NNC3=NCCCCC3)n1)OCCO2,·,–,·,·,·
Cc1cc(C(=O)OCC(=O)Nc2ccc(F)cc2)c(C)o1,–,–,–,–,–
O=C(CSc1cccc[n+]1[O-])Nc1cc2c(cc1Cl)C(=O)c1ccccc1C2=O,–,–,24,–,–
Clc1ccc(COn2c(-c3ccc(Cl)cc3)nc3ccccc32)cc1,–,9.1,–,–,–
CCOC(=O)c1c(-c2ccc(F)cc2)csc1NC(=O)c1c(-c2ccccc2)noc1C,–,–,67,–,–
O=C(C[n+]1ccc(-c2nnc3n2CCC3)cc1)c1ccc(Cl)cc1,–,–,–,–,–
SMILES,BB579 growth dn,RAM network inh,Measles CPE,Yeast lifespan up,SDO1 yeast rescue
N#Cc1nc(-c2ccco2)oc1N1CCC(Cc2ccccc2)CC1,–,9.7,–,–,–
CCn1c(=O)c(C(=O)NNS(=O)(=O)c2ccc(C)cc2)c(O)c2ccccc21,–,–,–,32,–
OC(CNCCC1C=Nc2ccccc21)Cn1c2ccc(Cl)cc2c2cc(Cl)ccc21 (centres undefined),99,–,–,–,–
CCCCC(=O)N(Cc1ccc2c(c1)OCO2)Cc1nc2ccccc2c(=O)[nH]1,·,–,·,·,·
O=C(Nc1ccc(-c2nc3ccccc3[nH]2)cc1)c1ccc(N2C(=O)CCC2=O)cc1,–,9.1,–,–,–
Cc1sc2nc(C3CC3)nc(SCC(=O)N3CCc4ccccc4C3)c2c1C,–,–,–,–,–
COc1ccccc1-c1nc(C#N)c(N2CCc3ccccc3C2)o1,–,10,–,–,–
Nc1cc(=O)[nH]c(N2CCN(c3ccccc3)CC2)n1,·,–,·,·,·
O=C(CSc1nc2ccccc2o1)Nc1ccc(Cl)cc1,–,–,26.4,–,–
COC(=O)C1C(=O)OC(C)(C)C1C(C)C(=O)c1ccc(C)cc1C (centres undefined),·,–,·,·,·
CC(Sc1nnc(-c2ccccc2)c(-c2ccccc2)n1)C(=O)N1CCc2ccccc21 (centres undefined),–,–,–,–,–
CCOc1cc(/C=N\Nc2nc(Nc3ccccc3)nc(N3CCOCC3)n2)ccc1OC(=O)c1ccco1,–,–,–,–,–

# Bioassay records: PubChem, several laboratories
